TPT1 inhibitor: Candida albicans TPT1 enzyme inhibitors, primary screen, biochemical, fluorescence polarization; recombinant caTPT1, FP RNA substrate dephosphorylation; inhibition, % at 5 µM; 300,000 compounds, 0.81% hits; AID 1962, 2009;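 active = inhibition above the mean of all tested compounds plus 3 SD, set per screening campaign, cut at about 24% in these data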;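 note: plate controls were DMSO alone for no effect and ferristatin control at 100 nM for full effect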
HNF4A DNA FP: change in binding of human HNF4A to DNA, primary screen, biochemical, fluorescence polarization, FITC-DNA. 1 h. Hepatocyte nuclear factor 4-alpha (Homo sapiens), P41235. 360,000 compounds, 0.3% hits. activity change, % at 10 µM. AID 1224865, 2016; in the data active = activity change above about 30%, passing the limit was not always enough
Target sequence (P41235 whole entry, looked up): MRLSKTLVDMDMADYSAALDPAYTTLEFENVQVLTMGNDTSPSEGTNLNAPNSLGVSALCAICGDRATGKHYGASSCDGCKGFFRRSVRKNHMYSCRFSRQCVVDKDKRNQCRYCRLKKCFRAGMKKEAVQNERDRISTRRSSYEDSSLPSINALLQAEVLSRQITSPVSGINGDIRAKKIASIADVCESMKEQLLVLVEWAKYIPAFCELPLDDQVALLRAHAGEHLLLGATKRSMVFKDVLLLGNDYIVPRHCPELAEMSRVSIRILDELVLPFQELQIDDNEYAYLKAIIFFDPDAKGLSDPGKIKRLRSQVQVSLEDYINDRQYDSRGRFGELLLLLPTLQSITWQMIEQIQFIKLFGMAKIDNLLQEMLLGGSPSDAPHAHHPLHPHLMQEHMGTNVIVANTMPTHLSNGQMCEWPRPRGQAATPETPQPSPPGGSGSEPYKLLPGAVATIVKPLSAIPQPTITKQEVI
CSN deneddyl inh: inhibitors of CSN-mediated cullin deneddylation, primary screen, biochemical, fluorescence polarization, uHTS; COP9 signalosome complex subunit 5 (Homo sapiens), Q92905; Purified CSN, SCF-Nedd8-OG deneddylation; inhibition, % at 12.5 µM; 360,000 compounds, 0.38% hits;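 active = pattern-corrected inhibition above about 35%, with an unprinted fluorescence ratio check between 0.5 and 1.5, limit read from the data, passing the limit was not always enough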;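 note: 0% = enzyme with substrate and 100% = substrate without enzyme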
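Material: purified human Csn5 enzyme expressed in HEK293T cells / Medium: Tris buffer pH 7.5, NaCl, DTT, Tween-20, trehalose, ovalbumin / Compound dosing: 12.5 µM single point / Schedule: 90 min incubation of compound, enzyme and substrate at room temperature / Signal: fluorescence polarization of the substrate / Control set: no-enzyme wells high, enzyme-with-substrate wells low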
Rpn11 block: Rpn11 (PSMD14) deubiquitinase inhibitors, primary screen, biochemical, fluorescence polarization, uHTS. AID 588493, 2011. 360,000 compounds, 0.59% hits. calls only at 20 µM. human 26S proteasome, Ub4-pepOG fluorescence polarization; 20S core pre-blocked with epoxomicin. 26S proteasome non-ATPase regulatory subunit 14 (Homo sapiens), O00487;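 active = inhibition at 20 µM, scaled to each plate's controls, above about 33%, limit read from the data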
Rpn11 confirm: Rpn11 (PSMD14) deubiquitinase inhibitors, confirmation, biochemical, fluorescence polarization, single concentration; shares compounds with Rpn11 block; purified human 26S proteasome, Ub4-pepOG fluorescence polarization; proteasome pretreated with epoxomicin; inhibition, % at 20 µM; 1,900 compounds, 29% hits
MMP-2 counter: MMP-2 enzyme inhibition, confirmation, counter-screen for RPN11 inhibitor project, biochemical, fluorescence, single concentration; AID 602330, 2012; recombinant MMP-2, FRET peptide cleavage fluorescence; inhibition, % at 20 µM; shares compounds with Rpn11 block; 1,900 compounds, 4% hits;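 note: human MMP-2 activated beforehand with APMA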
Thrombin inh: bovine thrombin protease inhibition, confirmation, counter-screen for Rpn11 inhibitor project, biochemical, fluorescence polarization, single concentration; shares compounds with Rpn11 block; bovine thrombin cleavage of Ub4-pepOG; inhibition, % at 20 µM; 1,900 compounds, 13% hits; AID 602333, 2012;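 active = mean inhibition at least 40% at 20 µM, or signal 3 deviations below plate average, so some actives read negative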;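 note: plate controls were thrombin with DMSO for no effect and buffer wells lacking thrombin for full effect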
Starred values were filed as active, the others as inactive; i = inactive; x = no result shown; + = active, no number. Shown are actives, neighbours in structure and some others; about 1.5% of the full set was active somewhere. Cut-off read from the data, not from the text of the source, unless noted: active = inhibition above about 40%; inactive = the rest.

SMILES | TPT1 inhibitor | HNF4A DNA FP | CSN deneddyl inh | Rpn11 block | Rpn11 confirm | MMP-2 counter | Thrombin inh
COc1ccc(NC(=O)CN2C(=O)NC(C)(Cc3ccc(OC)c(OC)c3)C2=O)cc1 (centres undefined) | x | 2.0 | 0.9 | i | x | x | x
CN1CCN(S(=O)(=O)c2ccc(N(C)Cc3ccc(OC(F)F)cc3)c([N+](=O)[O-])c2)CC1 | 4.0 | 2.6 | 3.2 | i | x | x | x
Cc1cc(NC(=O)CCC(=O)N(c2ccccc2)C(C(=O)NC2CCCC2)c2ccccc2)no1 (centres undefined) | -3.4 | -2.0 | -1.9 | + | -17.3 | -52.0 | -13.9
S=c1[nH]nc(-c2cc(-c3ccccc3)n[nH]2)n1/N=C/c1ccc(Cl)c(Cl)c1 | 0.5 | 9.0 | 71.6* | + | 54.7* | 14.6 | -15.0
COc1ccc(C=C(c2nc3ccccc3s2)c2nc3ccccc3s2)cc1O | 18.6 | 12.7 | 4.1 | i | x | x | x
CCC(=O)N1CCC(NC(=O)Nc2ccc(OC(F)(F)F)cc2)CC1 | x | 2.7 | -1.7 | i | x | x | x
Cc1ccc(C2C(/C=C3/SC(=S)NC3=O)=C(c3cccs3)Oc3ccccc32)cc1 (centres undefined) | 9.4 | -3.8 | 4.4 | + | 45.4* | 41.2* | 15.8
COc1ccc2c(c1)C1=NN(/C(C)=C/C(C)=O)C(c3cccc(F)c3)C1CC2 (centres undefined) | 15.2 | 29.0 | 5.4 | + | 15.2 | -0.2 | 7.5
Nc1ccc(Sc2ccccc2)nc1 | 1.1 | -0.1 | -2.0 | i | x | x | x
CC(=O)Oc1ccc(-c2ccc(C(=O)NCCc3ccc(S(N)(=O)=O)cc3)cc2)cc1 | -2.4 | 2.2 | -0.9 | + | 11.2 | -16.2 | 9.4
Cc1nc(SCC(=O)N2CCCC2=O)nc(C)c1C | x | 1.0 | -0.2 | i | x | x | x
CCOC(=O)Cc1csc(NC(=O)c2ccc(Br)s2)n1 | -2.2 | x | x | x | x | x | x
COC(=O)c1sc(NC(=O)/C=C/c2ccc(C)cc2)nc1C | 1.9 | 1.6 | -11.8 | i | x | x | x
COc1ccc(/C=N/NC(=O)c2ccc(F)cc2)cc1CN1CCc2cc(OC)c(OC)cc2C1C (centres undefined) | 1.0 | 1.9 | 5.4 | i | x | x | x
Clc1ccc2nc(C3CCCCC3)c(Cc3ccsc3)n2c1 | x | -5.1 | -8.7 | i | x | x | x
C=CCn1c(C#N)c(N)sc1=N | 10.6 | 18.9 | 2.9 | + | 5.2 | -32.6 | -13.5
C=CCONC(=O)Cc1ccccc1 | x | 1.8 | 2.6 | i | x | x | x
N#Cc1cnc(Oc2ccc(Cl)cc2)nc1N | 0.5 | 1.6 | -1.6 | i | x | x | x
CC1Cc2ccccc2N1C(=O)c1ccc(N2CCCCC2)c([N+](=O)[O-])c1 (centres undefined) | -1.8 | -2.5 | 0.6 | + | -2.8 | -3.0 | -0.8
Oc1ccc(C=NN=C2c3ccccc3-c3ccccc32)c(O)c1 | x | 33.6 | 21.5 | + | 57.5* | -19.2 | 49.1*
COc1ccc(N2CCN(CC(O)COc3ccc4c(c3)CCC4)CC2)cc1 (centres undefined) | 1.2 | 6.0 | 2.6 | + | -3.2 | -3.4 | -1.8
NS(=O)(=O)c1ccc(NS(=O)(=O)c2ccc(NC(=O)c3ccc(-c4ccccc4)cc3)cc2)cc1 | 7.8 | -25.5 | 29.3 | + | 109.3* | 32.4 | 100.6*
O=C(NC(=S)Nc1cccc(NC(=S)NC(=O)c2ccccc2)c1)c1ccccc1 | x | 12.4 | 20.1 | + | 27.2 | 48.9* | -9.8
